The values below come from ChEMBL document CHEMBL1134306, “New antimitotic agents with activity in multi-drug-resistant cell lines and in vivo efficacy in murine tumor models” (J Med Chem, 2001).

pEC50: −log10 of the molar value.

The test system of data set [1] is NCI-H460. Nature of the data set: Effective dose against NCI-H460 cell line. The settings on record: Homo sapiens, read-out: ED50 (the source's name). In kind it is functional. The gist of the method:
(§1)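 HCT-15 (MDR+) or NCI-H460 (MDR−) cells in growth medium treated with compounds over a range of concentrations for 48 h. Cells then trypsinized and counted per well with a Coulter counter. ED50 derived from cell number. Compounds at 1 μM or below were retested in both lines. Values reported as mean ± SD.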

Data set [2] deals with HCT-15. Description: Effective dose against HCT-15 cell line. In kind it is functional. To be noted: Homo sapiens, read-out: ED50 (the source's name). The gist of the method: as §1
Data set [3] is described as follows: Oral bioavailability in mouse. In kind it is ADME, organism-based. The settings on record: in vivo.
Data set [4] has as its system Mus musculus. Description: (§2) Half-life following intravenous dosing, tested in vivo in mice. The data set is classed as ADME, organism-based.
Data set [5] is described as follows: Integrated compound concentration with respect to time following oral dosing, tested in vivo in mice. In kind it is ADME, organism-based. To be noted: mouse.
Data set [6] is described as follows: Volume of distribution following intravenous dosing, tested in vivo in mice. In kind it is ADME, organism-based. To be noted: mouse, read-out: Vc.
The test system of data set [7] is Mus musculus. Nature of the data set: (§3) Maximum plasma concentration following intravenous dosing, tested in vivo in mice. The data set is classed as ADME, organism-based. Also on record: route intravenous. The settings on record: in vivo.
In data set [8] the test system is Mus musculus. Nature of the data set: (§4) Area under the curve following intravenous dosing, integrated compound concentration with respect to time, tested in vivo in mice. In kind it is ADME, organism-based.
Data set [9] has as its system Mus musculus. Description: Time to maximum plasma concentration following oral dosing, tested in vivo in mice. To be noted: in vivo.
Data set [10] is described as follows: as §2. The data set is classed as ADME, organism-based. The settings on record: mouse.
A short description of data set [11]: as §3. In kind it is ADME, organism-based. Details: route intravenous. The settings on record: mouse, plasma.
A short description of data set [12]: as §4. In kind it is ADME, organism-based. The settings on record: mouse.
Data set [13] in a line: Time to maximum plasma concentration following oral dosing, tested in vivo in mice. To be noted: mouse, plasma.

On to `COc1cc(C2CN=C(c3ccc4c(c3)CCCN4C)O2)cc(OC)c1OC` (configuration not stated), for which the pEC50 in data set [1] is 6.49; in [2], 6.18.
As for `COc1cc(C2CN=C(c3ccc(C)c(N)c3)O2)cc(OC)c1OC` (configuration not stated), the figures for the pEC50 in data set [1] and in data set [2] were 7.20 and 7.09, respectively.
The compound `COc1cc(C2OC(c3ccc(N)c(C)c3)=NN2C(C)=O)cc(OC)c1OC` (configuration not stated) returned a bioavailability in [3] of 7%. This compound displayed a T1/2 in data set [4] of 66 min. Moreover, the pEC50 in [1] is 7.23; in [2] it was 7.38. Also, the AUC in data set [5] was found to be 147 ng·h/mL; in data set [8] it was 2109 ng·h/mL. Moreover, the Vd in data set [6] came to 2.2 L/kg. This compound also registered a Cmax in data set [7] of 59 ng/mL. Moreover, in data set [9], the T max stood at 102 min.
For `COc1ccc(C2=NCC(c3cc(OC)c(OC)c(OC)c3)O2)cc1N` (configuration not stated), the pEC50 is 7.14 in data set [1] and 7.09 in data set [2].
Taken in the same sequence, the figures for `COc1cc(C2OC(c3ccc(N(C)C)cc3)=NN2C(=O)CNC(C)=O)cc(OC)c1OC` (configuration not stated) were 6.32 and 6.74.
As to `COc1cc(-c2nnc(-c3ccc(N(C)C)cc3)o2)cc(OC)c1OC`, the pEC50 in data set [1] was 3.97; in data set [2], 4.04.
Consider `COc1cc(C2OC(c3ccc(N(C)C)cc3)=NN2C(=O)CNC=O)cc(OC)c1OC` (configuration not stated), for which the pEC50 was 7.40 in data set [1] and 7.46 in data set [2].
Take `COc1cc(C2OC(c3ccc(N(C)C)cc3)=NN2C(=O)COC(C)=O)cc(OC)c1OC` (configuration not stated): the pEC50 was 7.14 in data set [1] and 7.72 in data set [2].
Take `CC(=O)N1N=C(c2ccc(N(C)C)cc2)OC1c1cc(C)c(C)c(C)c1` (configuration not stated): the values for the pEC50 in data set [1] and in data set [2] were 5.24 and 5.82, respectively.
As for `COc1ccc(C2OC(c3ccc(N(C)C)cc3)=NN2C(C)=O)c(OC)c1OC` (configuration not stated), the pEC50 in [1] was 5.17; in [2], 5.12.
`COc1cc(C2CN=C(c3ccc(N(C)C)cc3)O2)cc(OC)c1OC` (configuration not stated) gave a bioavailability in data set [3] of 49%. Further, in [10], the half-life was 48 min. The pEC50 in data set [1] is 6.46; in data set [2] it was 6.92. Further, the AUC was 1660 ng·h/mL in [5] and 3410 ng·h/mL in data set [12]. Also, the Vd in data set [6] is 3.3 L/kg. The highest level in [11] (Cmax) was 891 ng/mL. For the same compound, the Tmax in [13] was 54 min.
For `COc1cc(OC)c(C2OC(c3ccc(N(C)C)cc3)=NN2C(C)=O)c(OC)c1` (configuration not stated), the pEC50 in data set [1] was 4.40; in data set [2] it was 4.15.
For the compound `COC(=O)c1c(OC)cc(C2OC(c3ccc(N)c(C)c3)=NN2C(C)=O)cc1OC` (configuration not stated), the pEC50 in [1] was 6.29; in [2] it was 6.55.
As for `CCOC(=O)C(=O)N1N=C(c2ccc(N(C)C)cc2)OC1c1cc(OC)c(OC)c(OC)c1` (configuration not stated), the pEC50 is 4.48 in data set [1] and 4.35 in data set [2].
The matching figures for `COc1cc(C2COC(c3ccc(N(C)C)cc3)O2)cc(OC)c1OC` (configuration not stated): 5.08 and 5.62.
For the compound `COc1cc(-c2nnc(-c3ccc(N(C)C)cc3)s2)cc(OC)c1OC`, the pEC50 is 3.00 in data set [1] and 3.64 in data set [2].
Turning to `COC(=O)N1N=C(c2ccc(N(C)C)cc2)OC1c1cc(OC)c(OC)c(OC)c1` (configuration not stated), the pEC50 was 3.97 in data set [1] and 4.40 in data set [2].
Consider `COc1cc(C2OC(c3ccc(N(C)C)cc3)=NN2C(=O)CO)cc(OC)c1OC` (configuration not stated), for which the pEC50 is 7.37 in [1] and 7.59 in data set [2].
Consider `COc1cc(C2OC(c3ccc(N)c(C)c3)=NN2C(C)=O)cc2c1OCO2` (configuration not stated), for which the pEC50 in [1] is 6.20; in [2], 6.21.
The matching figures for `CCCCNC(=O)c1c(OC)cc(C2OC(c3ccc(N)c(C)c3)=NN2C(C)=O)cc1OC` (configuration not stated): 4.22 and 3.75.
Turning to `COc1cc(C2CN=C(c3ccc4c(c3)CCN4C)O2)cc(OC)c1OC` (configuration not stated), the pEC50 is 6.09 in data set [1] and 6.21 in [2].
The matching figures for `COc1cc(C2CN=C(c3ccc4[nH]ccc4c3)O2)cc(OC)c1OC` (configuration not stated): 6.94 and 7.01.
For `COc1cc(OC)c(C2OC(c3ccc(N)c(C)c3)=NN2C(C)=O)cc1OC` (configuration not stated), the results for the pEC50 in data set [1] and in data set [2] were 3.00 and 3.70, respectively.
Regarding `COc1cc(C2SC(c3ccc(N(C)C)cc3)=NN2C(C)=O)cc(OC)c1OC` (configuration not stated), the values for the pEC50 in [1] and in data set [2] were 6.46 and 6.21, respectively.
On to `COc1cc(C2OC(c3ccc(N(C)C)cc3)=NN2C(=O)CN=[N+]=[N-])cc(OC)c1OC` (configuration not stated), for which the pEC50 in [1] is 6.28; in data set [2] it was 6.82.
On to `COc1cc(-c2cc(-c3ccc(N)c(C)c3)nn2C(C)=O)cc(OC)c1OC`, for which the results for the pEC50 in [1] and in [2] were 3.00 and 3.44, respectively.
Consider `COc1cc(C2OC(c3ccc(N(C)C)cc3)=NN2C(C)=O)cc(OC)c1OC(C)=O` (configuration not stated), for which the pEC50 in data set [1] was 4.89; in data set [2] it was 4.11.
The matching figures for `COc1cc(C2OC(c3ccc(N(C)C)cc3)=NN2C(=O)CN(C)C)cc(OC)c1OC` (configuration not stated): 4.13 and 4.10.
For `COc1cc(C2OC(c3cccc(N(C)C)c3)=NN2C(C)=O)cc(OC)c1OC` (configuration not stated), the pEC50 in data set [1] was 6.59; in data set [2] it was 6.80.
Taken in the same sequence, the figures for `COc1cc(C2OC(c3ccc(N(C)C)cc3)=NN2C(=O)CN)cc(OC)c1OC` (configuration not stated) were 6.18 and 6.19.
In the case of `COc1cc(C2OC(c3ccccc3N(C)C)=NN2C(C)=O)cc(OC)c1OC` (configuration not stated), the pEC50 is 3.96 in data set [1] and 4.19 in data set [2].
Take `COc1cc(C2CN=C(c3ccc4nc(O)oc4c3)O2)cc(OC)c1OC` (configuration not stated): the pEC50 in data set [1] was 4.14; in [2], 5.37.
Turning to `COc1cc(C2OC(c3ccc(N(C)C)cc3)=NN2C=O)cc(OC)c1OC` (configuration not stated), the pEC50 was 6.92 in data set [1] and 7.02 in data set [2].
As to `COc1cc(C2OC(c3ccc(N(C)C)cc3)=NN2C(C)=O)cc(OC)c1OC` (configuration not stated), in [3], the bioavailability is 4.9%. The compound further displayed a T1/2 in [4] of 66 min. Also, the pEC50 in data set [1] was 7.36; in data set [2] it was 7.48. Moreover, the AUC in data set [5] is 155 ng·h/mL; in data set [8] it was 3170 ng·h/mL. In addition, the Vd in data set [6] amounted to 3.3 L/kg. Moreover, in data set [7], the Cmax is 113 ng/mL. Also, the T max in data set [9] turned out to be 24 min.
Compound `COc1cc(C2CN=C(c3ccc4c(ccn4C)c3)O2)cc(OC)c1OC` (configuration not stated) had a bioavailability in [3] of 35%. This compound had a half-life in data set [10] of 114 min. Also, the pEC50 in [1] is 7.55; in [2] it was 7.74. In addition, the exposure (AUC) turned out to be 1780 ng·h/mL in data set [5] and 5120 ng·h/mL in data set [12]. Besides, the Vd in [6] came out at 1.4 L/kg. This compound also showed a Cmax in data set [11] of 799 ng/mL. Besides, the Tmax in data set [13] is 24 min.
On to `COc1ccc(C2OC(c3ccc(N(C)C)cc3)=NN2C(C)=O)cc1OC` (configuration not stated), for which the results for the pEC50 in [1] and in data set [2] were 5.29 and 5.09, respectively.
As to `CC(=O)O[C@H]1C(=O)[C@@]2(C)[C@H]([C@H](OC(=O)c3ccccc3)[C@]3(O)C[C@H](OC(=O)[C@H](O)[C@@H](NC(=O)c4ccccc4)c4ccccc4)C(C)=C1C3(C)C)[C@]1(OC(C)=O)CO[C@@H]1C[C@@H]2O` [PACLITAXEL], the pEC50 in [1] was 7.82; in [2], 6.27.

As usually defined, the bioavailability is dose-corrected exposure relative to a reference, in per cent. A high value points to much systemic uptake. Usually AUC stands for concentration integrated over time. For orientation: Cmax means the peak of the concentration-time curve. By half-life is commonly meant the time in which the quantity being followed falls by half. Low values mean rapid decline, high ones slow decline. By Tmax is commonly meant the time at which the peak concentration occurs.
